# Measured values published in ChEMBL document CHEMBL5653631, “A Potent and Selective ULK1 Inhibitor Suppresses Autophagy and Sensitizes Cancer Cells to Nutrient Stress” (iScience, 2018).
# Key:
# [1] = target: Casein kinase I isoform gamma-3 (Homo sapiens) (UniProt Q9Y6M4); assay: Inhibition of human recombinant CK1g3 at 500 nM related to control ULK1
# [2] = target: Tyrosine-protein kinase FRK (Homo sapiens) (UniProt P42685); assay: Inhibition of human recombinant FRK at 500 nM related to control ULK1
# Tyrosine-protein kinase FRK (Homo sapiens), sequence (P42685 whole entry): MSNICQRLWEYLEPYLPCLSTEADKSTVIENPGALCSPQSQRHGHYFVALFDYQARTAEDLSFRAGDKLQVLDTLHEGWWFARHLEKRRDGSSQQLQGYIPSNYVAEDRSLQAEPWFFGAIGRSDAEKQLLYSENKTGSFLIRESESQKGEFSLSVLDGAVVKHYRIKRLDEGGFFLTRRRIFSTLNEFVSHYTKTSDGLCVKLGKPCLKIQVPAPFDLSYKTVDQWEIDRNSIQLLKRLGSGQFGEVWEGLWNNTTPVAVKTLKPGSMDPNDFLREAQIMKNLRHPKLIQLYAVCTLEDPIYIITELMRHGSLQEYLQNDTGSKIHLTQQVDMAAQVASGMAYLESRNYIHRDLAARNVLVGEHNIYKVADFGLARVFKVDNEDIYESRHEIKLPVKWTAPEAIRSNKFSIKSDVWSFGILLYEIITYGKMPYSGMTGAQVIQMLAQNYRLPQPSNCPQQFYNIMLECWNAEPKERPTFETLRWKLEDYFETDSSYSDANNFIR
# [3] = target: T1, Serine/threonine-protein kinase Nek3 (Homo sapiens) (UniProt P51956); assay: Inhibition of human recombinant NEK3 at 500 nM related to control ULK1
# T1 sequence (whole entry): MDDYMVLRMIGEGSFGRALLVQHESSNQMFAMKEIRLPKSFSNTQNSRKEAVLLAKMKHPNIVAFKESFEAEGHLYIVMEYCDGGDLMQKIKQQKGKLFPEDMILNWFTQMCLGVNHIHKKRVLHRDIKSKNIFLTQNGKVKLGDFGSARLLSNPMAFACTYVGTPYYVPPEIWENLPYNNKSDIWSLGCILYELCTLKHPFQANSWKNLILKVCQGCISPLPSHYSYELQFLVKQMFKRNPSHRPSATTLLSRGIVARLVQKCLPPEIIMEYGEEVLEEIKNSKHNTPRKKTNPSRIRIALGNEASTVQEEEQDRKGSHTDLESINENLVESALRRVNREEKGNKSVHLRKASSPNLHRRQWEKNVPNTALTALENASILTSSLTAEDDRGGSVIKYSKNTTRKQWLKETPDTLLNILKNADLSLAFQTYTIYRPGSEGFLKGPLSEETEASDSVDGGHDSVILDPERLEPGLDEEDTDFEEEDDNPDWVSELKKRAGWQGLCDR
# [4] = target: Wee1-like protein kinase 2 (Homo sapiens) (UniProt P0C1S8); assay: Inhibition of human recombinant Wee1B at 500 nM in presence of ATP by radiometric assay relative to control
# [5] = target: Wee1-like protein kinase (Homo sapiens) (UniProt P30291); assay: Inhibition of human recombinant Wee1 at 500 nM related to control ULK1
# Wee1-like protein kinase (Homo sapiens), sequence (P30291 whole entry, looked up): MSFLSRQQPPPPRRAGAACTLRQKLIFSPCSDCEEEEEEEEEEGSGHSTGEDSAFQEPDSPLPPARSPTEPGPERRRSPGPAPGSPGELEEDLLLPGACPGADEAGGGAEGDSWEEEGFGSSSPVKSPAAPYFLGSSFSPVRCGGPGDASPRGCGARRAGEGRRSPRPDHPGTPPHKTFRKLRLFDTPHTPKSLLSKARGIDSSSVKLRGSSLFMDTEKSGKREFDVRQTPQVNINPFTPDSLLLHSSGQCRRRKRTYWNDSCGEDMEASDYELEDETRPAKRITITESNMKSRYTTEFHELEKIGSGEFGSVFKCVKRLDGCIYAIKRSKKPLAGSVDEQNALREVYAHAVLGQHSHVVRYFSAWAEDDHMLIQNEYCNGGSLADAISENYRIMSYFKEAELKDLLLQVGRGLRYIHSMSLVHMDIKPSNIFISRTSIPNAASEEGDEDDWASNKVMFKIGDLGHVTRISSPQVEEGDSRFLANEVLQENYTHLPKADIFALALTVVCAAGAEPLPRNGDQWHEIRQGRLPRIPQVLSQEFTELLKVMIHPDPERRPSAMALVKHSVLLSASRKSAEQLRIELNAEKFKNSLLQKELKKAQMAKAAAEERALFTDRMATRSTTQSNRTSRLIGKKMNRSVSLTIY
# [6] = target: Cell division cycle 7-related protein kinase (Homo sapiens) (UniProt O00311); assay: Inhibition of human recombinant CDC7 at 500 nM related to control ULK1
# [7] = target: Serine/threonine-protein kinase pim-1 (Homo sapiens) (UniProt P11309); assay: Inhibition of human recombinant PIM1 at 500 nM related to control ULK1
# Serine/threonine-protein kinase pim-1 (Homo sapiens), sequence (P11309 whole entry, looked up): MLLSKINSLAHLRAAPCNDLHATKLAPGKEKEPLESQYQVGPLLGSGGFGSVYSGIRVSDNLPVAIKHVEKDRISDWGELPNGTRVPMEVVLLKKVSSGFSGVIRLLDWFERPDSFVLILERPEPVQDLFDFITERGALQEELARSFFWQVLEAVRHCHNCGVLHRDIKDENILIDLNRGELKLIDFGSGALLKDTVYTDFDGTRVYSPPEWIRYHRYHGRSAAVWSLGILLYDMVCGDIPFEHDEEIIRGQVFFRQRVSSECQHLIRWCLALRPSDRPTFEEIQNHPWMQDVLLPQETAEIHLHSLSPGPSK
# [8] = target: Serine/threonine-protein kinase SBK1 (Homo sapiens) (UniProt Q52WX2); assay: Inhibition of human recombinant SBK1 at 500 nM related to control ULK1
# Serine/threonine-protein kinase SBK1 (Homo sapiens), sequence (Q52WX2 whole entry): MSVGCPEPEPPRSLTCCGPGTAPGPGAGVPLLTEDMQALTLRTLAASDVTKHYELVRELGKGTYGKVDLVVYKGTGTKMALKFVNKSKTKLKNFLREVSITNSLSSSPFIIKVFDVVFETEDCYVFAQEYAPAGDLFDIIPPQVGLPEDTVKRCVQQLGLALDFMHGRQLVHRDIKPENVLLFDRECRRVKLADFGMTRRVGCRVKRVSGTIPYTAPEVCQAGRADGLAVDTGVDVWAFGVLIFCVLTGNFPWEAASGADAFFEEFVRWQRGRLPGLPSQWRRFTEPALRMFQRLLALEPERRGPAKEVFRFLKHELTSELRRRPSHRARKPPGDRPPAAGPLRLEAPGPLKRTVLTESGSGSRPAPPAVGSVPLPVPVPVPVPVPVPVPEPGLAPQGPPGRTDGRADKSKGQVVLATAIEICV
# [9] = target: Serine/threonine-protein kinase NIM1 (Homo sapiens) (UniProt Q8IY84); assay: Inhibition of human recombinant NIM1 at 15 nM related to control ULK1
# Serine/threonine-protein kinase NIM1 (Homo sapiens), sequence (Q8IY84 whole entry): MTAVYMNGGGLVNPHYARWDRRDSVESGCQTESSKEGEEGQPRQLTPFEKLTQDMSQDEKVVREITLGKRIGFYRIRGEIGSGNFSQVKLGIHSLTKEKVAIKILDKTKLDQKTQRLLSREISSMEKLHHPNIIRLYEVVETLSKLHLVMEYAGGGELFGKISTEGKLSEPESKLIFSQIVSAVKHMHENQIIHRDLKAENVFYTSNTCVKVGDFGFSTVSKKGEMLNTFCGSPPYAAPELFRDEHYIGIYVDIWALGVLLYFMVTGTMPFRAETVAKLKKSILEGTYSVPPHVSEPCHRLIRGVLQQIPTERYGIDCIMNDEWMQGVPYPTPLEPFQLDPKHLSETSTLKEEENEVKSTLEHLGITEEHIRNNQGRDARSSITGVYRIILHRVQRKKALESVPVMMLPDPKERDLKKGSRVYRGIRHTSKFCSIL
# U2OS = assay: Inhibition of autophagy in human U2OS cells assessed as BafA1-induced LC3B-II accumulation preincubated with compound for 3 hrs followed by BafA1 induction and measured after 1.5 hr under starvation condition by immunoblotting analysis; assay type: functional, cell-based; conditions: dose <= 5.0 µM, time 4.5 hrs
# How it was run: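 U2OS cells kept 3 hr in full growth medium or HBSS-based starvation medium with or without inhibitor; BafA1-induced LC3B-II accumulation quantified by immunoblotting against β-actin.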
# [10] = target: Cyclin-dependent kinase 12 (Homo sapiens) (UniProt Q9NYV4); assay: Inhibition of human recombinant CRK7 at 40 nM related to control ULK1
# Cyclin-dependent kinase 12 (Homo sapiens), sequence (Q9NYV4 whole entry, looked up): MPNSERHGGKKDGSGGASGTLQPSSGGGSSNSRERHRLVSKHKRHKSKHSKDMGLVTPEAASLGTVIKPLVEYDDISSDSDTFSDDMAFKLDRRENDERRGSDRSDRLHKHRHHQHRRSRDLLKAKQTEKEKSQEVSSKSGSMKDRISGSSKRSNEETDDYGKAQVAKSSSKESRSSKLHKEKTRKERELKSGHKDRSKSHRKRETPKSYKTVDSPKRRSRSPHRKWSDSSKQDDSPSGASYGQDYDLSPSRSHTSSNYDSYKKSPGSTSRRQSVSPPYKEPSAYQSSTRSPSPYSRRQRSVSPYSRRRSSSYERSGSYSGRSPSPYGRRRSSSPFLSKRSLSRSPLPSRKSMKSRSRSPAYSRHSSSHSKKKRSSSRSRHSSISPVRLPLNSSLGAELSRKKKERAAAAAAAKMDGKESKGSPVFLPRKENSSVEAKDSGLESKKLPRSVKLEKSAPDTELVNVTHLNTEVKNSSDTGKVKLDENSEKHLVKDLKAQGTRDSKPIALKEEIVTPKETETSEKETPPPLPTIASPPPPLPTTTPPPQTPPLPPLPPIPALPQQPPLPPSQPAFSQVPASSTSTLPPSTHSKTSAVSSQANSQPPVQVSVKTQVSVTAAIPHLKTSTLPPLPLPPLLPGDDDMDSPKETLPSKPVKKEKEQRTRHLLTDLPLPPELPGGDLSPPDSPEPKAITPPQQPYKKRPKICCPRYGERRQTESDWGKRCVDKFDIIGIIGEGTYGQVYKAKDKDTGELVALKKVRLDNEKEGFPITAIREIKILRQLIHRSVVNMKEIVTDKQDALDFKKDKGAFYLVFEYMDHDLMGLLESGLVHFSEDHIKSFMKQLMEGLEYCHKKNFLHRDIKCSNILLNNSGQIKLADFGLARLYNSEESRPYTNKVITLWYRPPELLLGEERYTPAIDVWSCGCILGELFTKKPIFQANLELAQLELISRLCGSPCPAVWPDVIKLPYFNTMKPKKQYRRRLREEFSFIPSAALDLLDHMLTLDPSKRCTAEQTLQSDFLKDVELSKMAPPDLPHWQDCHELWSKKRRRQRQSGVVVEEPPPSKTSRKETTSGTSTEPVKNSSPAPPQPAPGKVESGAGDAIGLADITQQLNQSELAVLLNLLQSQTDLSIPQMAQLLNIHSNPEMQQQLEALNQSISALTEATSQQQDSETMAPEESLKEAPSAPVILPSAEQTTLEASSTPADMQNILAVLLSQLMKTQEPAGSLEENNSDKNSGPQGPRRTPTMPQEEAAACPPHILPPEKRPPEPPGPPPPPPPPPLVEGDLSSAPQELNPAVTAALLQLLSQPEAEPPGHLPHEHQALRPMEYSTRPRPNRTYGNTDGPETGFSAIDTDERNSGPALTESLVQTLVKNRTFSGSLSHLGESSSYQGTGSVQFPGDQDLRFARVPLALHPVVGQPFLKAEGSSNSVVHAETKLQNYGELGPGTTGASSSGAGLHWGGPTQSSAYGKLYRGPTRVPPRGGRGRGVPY
# [11] = target: T2, Inhibitor of nuclear factor kappa-B kinase subunit beta (Homo sapiens) (UniProt O14920); assay: Inhibition of human recombinant IKKb at 40 nM related to control ULK1
# T2 sequence (whole entry): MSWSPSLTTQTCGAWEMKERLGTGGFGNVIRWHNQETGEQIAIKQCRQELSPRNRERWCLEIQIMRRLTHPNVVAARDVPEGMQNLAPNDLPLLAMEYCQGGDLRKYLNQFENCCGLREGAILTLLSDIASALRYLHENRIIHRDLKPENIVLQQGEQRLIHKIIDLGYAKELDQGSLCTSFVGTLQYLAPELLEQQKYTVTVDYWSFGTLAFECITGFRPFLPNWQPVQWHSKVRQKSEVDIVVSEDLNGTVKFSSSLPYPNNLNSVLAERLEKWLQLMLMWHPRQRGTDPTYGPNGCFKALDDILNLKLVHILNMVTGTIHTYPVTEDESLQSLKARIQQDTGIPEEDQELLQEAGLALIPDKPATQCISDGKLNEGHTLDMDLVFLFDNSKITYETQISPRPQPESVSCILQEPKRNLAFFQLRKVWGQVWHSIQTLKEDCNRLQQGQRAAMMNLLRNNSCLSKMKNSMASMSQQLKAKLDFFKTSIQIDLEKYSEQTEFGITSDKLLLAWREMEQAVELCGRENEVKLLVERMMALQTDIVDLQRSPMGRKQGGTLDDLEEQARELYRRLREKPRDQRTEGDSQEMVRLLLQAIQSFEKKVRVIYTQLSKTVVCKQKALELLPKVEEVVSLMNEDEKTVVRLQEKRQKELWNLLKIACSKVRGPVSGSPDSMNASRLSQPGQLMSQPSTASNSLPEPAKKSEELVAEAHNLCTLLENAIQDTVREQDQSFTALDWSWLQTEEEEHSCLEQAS
# [12] = target: Cyclin-dependent kinase 4 (Homo sapiens) (UniProt P11802); assay: Inhibition of human recombinant CDK4 at 40 nM related to control ULK1
# Cyclin-dependent kinase 4 (Homo sapiens), sequence (P11802 whole entry, canonical isoform): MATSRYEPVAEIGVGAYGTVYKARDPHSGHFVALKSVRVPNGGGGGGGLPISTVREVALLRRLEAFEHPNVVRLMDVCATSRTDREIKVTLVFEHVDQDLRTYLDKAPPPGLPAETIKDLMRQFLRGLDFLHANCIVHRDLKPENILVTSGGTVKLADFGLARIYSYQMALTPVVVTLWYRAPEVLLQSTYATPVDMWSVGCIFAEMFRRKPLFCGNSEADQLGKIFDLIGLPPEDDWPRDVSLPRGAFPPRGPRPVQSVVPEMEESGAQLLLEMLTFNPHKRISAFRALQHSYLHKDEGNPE
# [13] = target: T3, Phosphorylase b kinase gamma catalytic chain, liver/testis isoform (Homo sapiens) (UniProt P15735); assay: Inhibition of human recombinant PHKg2 at 40 nM related to control ULK1
# T3 sequence (whole entry): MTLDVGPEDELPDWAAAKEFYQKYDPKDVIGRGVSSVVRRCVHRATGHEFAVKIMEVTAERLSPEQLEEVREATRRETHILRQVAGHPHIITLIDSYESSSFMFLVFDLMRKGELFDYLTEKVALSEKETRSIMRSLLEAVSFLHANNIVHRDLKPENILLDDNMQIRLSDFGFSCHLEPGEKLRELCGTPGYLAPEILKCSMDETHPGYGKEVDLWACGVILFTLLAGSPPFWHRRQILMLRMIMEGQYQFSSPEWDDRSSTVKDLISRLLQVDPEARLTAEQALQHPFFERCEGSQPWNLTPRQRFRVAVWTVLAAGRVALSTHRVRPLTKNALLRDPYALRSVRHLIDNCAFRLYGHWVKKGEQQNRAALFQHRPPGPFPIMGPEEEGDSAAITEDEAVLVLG
# Casein kinase I isoform gamma-3 (Homo sapiens), sequence (Q9Y6M4 whole entry, looked up, canonical isoform): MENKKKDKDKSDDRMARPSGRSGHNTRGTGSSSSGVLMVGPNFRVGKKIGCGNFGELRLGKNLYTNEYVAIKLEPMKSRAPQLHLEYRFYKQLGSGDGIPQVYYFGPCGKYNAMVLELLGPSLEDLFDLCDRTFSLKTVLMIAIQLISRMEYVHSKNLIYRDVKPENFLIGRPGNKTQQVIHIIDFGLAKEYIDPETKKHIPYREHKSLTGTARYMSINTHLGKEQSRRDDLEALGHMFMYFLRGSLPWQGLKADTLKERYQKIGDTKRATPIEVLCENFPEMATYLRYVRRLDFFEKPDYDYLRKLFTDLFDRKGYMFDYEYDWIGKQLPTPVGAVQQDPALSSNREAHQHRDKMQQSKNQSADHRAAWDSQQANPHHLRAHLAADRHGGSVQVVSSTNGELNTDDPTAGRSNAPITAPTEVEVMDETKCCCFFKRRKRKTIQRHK
compound,measurement,setting,value
CNC(=O)c1ccccc1Oc1nc(Nc2cc(OC)c(OC)c(OC)c2)ncc1Br,fold change (FC),[1],0
same,fold change (FC),[2],0.12
same,fold change (FC),[3],0.09
same,inhibition,[4],2%
same,fold change (FC),[5],0.22
same,fold change (FC),[6],0
same,fold change (FC),[7],0.03
same,fold change (FC),[8],0.68
CC(C)[C@H](NC(=O)c1cc(-c2cnn3cc(-c4ccc(OCCN5CCCCC5)cc4)cnc23)cs1)C(F)(F)F,fold change (FC),[9],0.07
O=C(N[C@@H](C1CC1)C(F)(F)F)c1cc(-c2cnn3cc(-c4ccc(F)cc4)cnc23)cs1,inhibition,U2OS,Dose-Dependent Effect
same,fold change (FC),[10],0.1
same,fold change (FC),[11],0
same,fold change (FC),[12],0
same,fold change (FC),[13],0
